Assay results from ChEMBL document CHEMBL3813641, “Prediction and verification of novel peptide targets of protein tyrosine phosphatase 1B” (Bioorg Med Chem, 2016).

What was measured:
[1] = substrate: CC(C)C[C@@H](N)C(=O)NCC(=O)N[C@@H](CO)C(=O)N[C@@H](CCCNC(=N)N)C(=O)N[C@@H](C)C(=O)N1CCC[C@@H]1C(=O)N[C@H](Cc1ccc(O)cc1)C(=O)N1CCC[C@H]1C(=O)N[C@@H](Cc1cnc[nH]1)C(=O)N[C@H](Cc1ccccc1)C(=O)N[C@H](CS)C(=O)N[C@H](C)C(=O)O; test: (§1) Substrate activity at recombinant human N-terminal His-tagged PTP1B (1 to 321 residues) expressed in Escherichia coli BL21(DE3) cells assessed as inorganic phosphate release after 30 mins by spectrophotometric method
In short: (§2)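 Synthetic phosphotyrosine peptides (N-acetylated, C-terminal amide, HPLC-purified) were incubated in vitro with purified PTP1B, and the released inorganic phosphate was detected with the EnzChek phosphate assay kit.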

[2] = substrate: CC(C)[C@H](NC(=O)[C@H](CC(=O)O)NC(=O)[C@H](CCC(=O)O)NC(=O)[C@H](CC(N)=O)NC(=O)[C@@H](N)CC(=O)O)C(=O)N1CCC[C@@H]1C(=O)N[C@@H](Cc1ccc(O)cc1)C(=O)N[C@H](C(=O)N[C@@H](Cc1ccccc1)C(=O)N[C@@H](CCCCN)C(=O)N[C@H](C(=O)N1CCC[C@H]1C(=O)O)[C@@H](C)O)[C@@H](C)O; test: as §1; in short: as §2
[3] = substrate: CC[C@H](C)[C@H](N)C(=O)N[C@@H](CCC(=O)O)C(=O)N[C@@H](CC(=O)O)C(=O)N1CCC[C@H]1C(=O)N1CCC[C@@H]1C(=O)N[C@@H](Cc1ccc(O)cc1)C(=O)N1CCC[C@@H]1C(=O)N[C@@H](Cc1ccc(O)cc1)C(=O)NCC(=O)N[C@@H](CC(N)=O)C(=O)N[C@@H](CC(=O)O)C(=O)N[C@@H](CO)C(=O)N[C@@H](CC(=O)O)C(=O)O; test: as §1; in short: as §2
[4] = substrate: CC[C@H](C)[C@H](NC(=O)[C@@H]1CCCN1C(=O)[C@H](CCC(=O)O)NC(=O)[C@H](C)NC(=O)[C@H](Cc1ccc(O)cc1)NC(=O)[C@H]1CCCN1C(=O)[C@H](CC(N)=O)NC(=O)[C@H](CC(=O)O)NC(=O)[C@H](CO)NC(=O)[C@@H]1CCCN1C(=O)[C@@H](N)CC(=O)O)C(=O)N[C@@H](CC(=O)O)C(=O)O; test: as §1; in short: as §2
[5] = substrate: CC[C@H](C)[C@H](NC(=O)[C@@H]1CCCN1C(=O)[C@H](CO)NC(=O)[C@H](CCCCN)NC(=O)[C@H](Cc1ccc(O)cc1)NC(=O)[C@H]1CCCN1C(=O)[C@@H](NC(=O)[C@@H]1CCCN1C(=O)[C@H](CC(N)=O)NC(=O)[C@H](CCC(=O)O)NC(=O)[C@@H](N)CCC(N)=O)[C@@H](C)CC)C(=O)N[C@@H](CC(N)=O)C(=O)O; test: as §1; in short: as §2
[6] = substrate: CC[C@H](C)[C@H](NC(=O)[C@H](CC(=O)O)NC(=O)[C@H](CCC(=O)O)NC(=O)[C@H](CCC(=O)O)NC(=O)[C@@H](N)CCC(=O)O)C(=O)N1CCC[C@@H]1C(=O)N[C@@H](Cc1ccc(O)cc1)C(=O)N[C@@H](CCC(=O)O)C(=O)N[C@H](C(=O)N[C@@H](CC(C)C)C(=O)N1CCC[C@H]1C(=O)N[C@@H](CC(=O)O)C(=O)O)C(C)C; test: as §1; in short: as §2
[7] = substrate: C[C@@H](O)[C@H](NC(=O)[C@@H](N)CO)C(=O)N[C@@H](CCC(=O)O)C(=O)N1CCC[C@H]1C(=O)N[C@@H](CCC(N)=O)C(=O)N1CCC[C@@H]1C(=O)N[C@@H](Cc1ccc(O)cc1)C(=O)N[C@@H](CCC(N)=O)C(=O)N1CCC[C@H]1C(=O)NCC(=O)N[C@@H](CCC(=O)O)C(=O)N[C@@H](CC(N)=O)C(=O)O; test: as §1; in short: as §2
[8] = substrate: NCCCC[C@H](NC(=O)[C@H](CCCCN)NC(=O)[C@@H]1CCCN1C(=O)[C@H](Cc1ccc(O)cc1)NC(=O)[C@H]1CCCN1C(=O)[C@H](CCCCN)NC(=O)[C@H](CCCCN)NC(=O)[C@H](CCCCN)NC(=O)[C@@H](N)CCCCN)C(=O)O; test: as §1; in short: as §2
[9] = substrate: NCCCC[C@H](NC(=O)[C@H](CCCCN)NC(=O)[C@@H]1CCCN1C(=O)[C@H](Cc1ccc(O)cc1)NC(=O)[C@H]1CCCN1C(=O)[C@H](CCCCN)NC(=O)[C@H](CCCCN)NC(=O)[C@H](CCCCN)NC(=O)[C@@H](N)CCCCN)C(=O)O; test: Ratio of Kcat to Km for recombinant human N-terminal His-tagged PTP1B (1 to 321 residues) expressed in Escherichia coli BL21(DE3) cells
[10] = substrate: CC(C)[C@H](NC(=O)[C@@H](CCCCN)NC(=O)[C@@H](Cc1ccc(O)cc1)NC(=O)[C@H]1CCCN1C(=O)[C@H](Cc1ccc(O)cc1)NC(=O)[C@H]1CCCN1C(=O)[C@H](CCC(=O)O)NC(=O)[C@H](N)CCCCN)C(=O)N[C@H](CCCCN)C(=O)O; test: Substrate activity at PTP1B (unknown origin); conditions: Homo sapiens; in short: as §2

B1: Tyrosine-protein phosphatase non-receptor type 1 (Homo sapiens), P18031 (protein)
chain: MEMEKEFEQIDKSGSWAAIYQDIRHEASDFPCRVAKLPKNKNRNRYRDVSPFDHSRIKLHQEDNDYINASLIKMEEAQRSYILTQGPLPNTCGHFWEMVWEQKSRGVVMLNRVMEKGSLKCAQYWPQKEEKEMIFEDTNLKLTLISEDIKSYYTVRQLELENLTTQETREILHFHYTTWPDFGVPESPASFLNFLFKVRESGSLSPEHGPVVVHCSAGIGRSGTFCLADTCLLLMDKRKDPSSVDIKKVLLEMRKFRMGLIQTADQLRFSYLAVIEGAKFIMGDSSVQDQWKELSHEDLEPPPEHIPPPPRPPKRILEPHNGKCREFFPNHQWVKEETQEDKDCPIKEEKGSPLNAAPYGIESMSQDTEVRSRVVGGSLRGAQAASPAKGEPSLPEKDEDHALSYWKPFLVNMCVATVLTAGAYLCYRFLFNSNT
- Km [1]: > 300 µM
- Km [2]: 17.1 µM
- Km [3]: 20.1 µM
- Km [4]: 28.5 µM
- Km [5]: 21.7 µM
- Km [6]: 14.7 µM
- Km [7]: 29.1 µM
- Km [8]: Not Active
- kcat/Km [9]: Not Active
- Km [10]: 12.7 µM
